From PubChem BioAssay
Rows were chosen to be rich in hits. Some 0.79% of all compounds tested hit in one or more screens of this group.
mIAP act: increases mouse intestinal alkaline phosphatase activity; 330,000 tested, 0.24% active; activation factor at 10 µM; muIAP, CDP-Star luminescence, 30 min; hits give high values; 1 = vehicle-only enzyme signal, 0 = enzyme-free wells;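 active means activation factor of at least 2 at 20 µM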
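Assay system: mouse IAP enzyme; reagent: chemiluminescent substrate CDP-Star; dosing: test compounds delivered from DMSO solution; schedule: 30 min at room temperature; measured by: luminescence from enzymatic CDP-Star hydrolysis; controls: DMSO-only wells and no-enzyme negative control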
bIAP inh: intestinal alkaline phosphatase (bovine) inhibition | AID 1019 | 190,000 tested, under 10 active | inhibition, % at 20 µM | purified bovine IAP, CDP-star luminescence, 30 min;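 active means over 50% inhibition of intestinal alkaline phosphatase at 20 µM in the single-dose screen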
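System: Purified bovine intestinal alkaline phosphatase (IAP) enzyme | Input: IAP diluted 1/65,000,000 in the well | Also added: CDP-star chemiluminescent phosphatase substrate, 30 µM final | Dosing: 20 µM single dose | Times: Enzyme reaction for 30 min at room temperature | Detection: Luminescence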
hIAP block: blocks human intestinal alkaline phosphatase. P09923. purified IAP, CDP-Star luminescence, 30 min. inhibition, % at 10 µM. 330,000 tested, 0.12% active;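 active means inhibition reaching a set limit with compound at 10 µM in the primary screen, cut at about 35% in these data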;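 further: plate controls were DMSO wells with enzyme for no effect and no-enzyme buffer wells for full effect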
Target sequence (P09923 whole entry, looked up): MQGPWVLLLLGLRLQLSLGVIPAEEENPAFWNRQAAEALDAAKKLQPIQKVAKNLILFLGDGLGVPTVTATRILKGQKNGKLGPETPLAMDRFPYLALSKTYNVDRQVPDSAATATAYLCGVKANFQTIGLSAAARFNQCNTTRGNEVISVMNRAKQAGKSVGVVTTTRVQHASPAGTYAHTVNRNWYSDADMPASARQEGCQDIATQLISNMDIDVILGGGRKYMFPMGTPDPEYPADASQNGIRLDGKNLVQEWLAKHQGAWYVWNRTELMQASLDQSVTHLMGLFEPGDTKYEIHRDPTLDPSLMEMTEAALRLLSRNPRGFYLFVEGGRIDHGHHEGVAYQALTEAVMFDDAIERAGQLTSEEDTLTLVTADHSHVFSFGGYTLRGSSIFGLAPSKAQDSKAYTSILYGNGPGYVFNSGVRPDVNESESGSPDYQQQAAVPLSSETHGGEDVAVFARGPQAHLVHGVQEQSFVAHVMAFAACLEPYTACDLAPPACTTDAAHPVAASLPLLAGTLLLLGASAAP
bIAP activator: increases bovine intestinal alkaline phosphatase activity; 200,000 tested, 0.17% active; purified bovine IAP, CDP-star luminescence, 30 min; hits give high values; fold of DMSO-control signal, blank-subtracted; activation factor at 20 µM;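 active means activation factor of 2 or more at 20 µM, a signal rise over negative controls twice the positive control's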
mIAP block: mouse IAP inhibition; purified mouse IAP, CDP-Star luminescence, 30 min; inhibition, % at 10 µM; 330,000 tested, 0.2% active;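 active means inhibition of at least 40% at 10 µM in the primary screen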;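 further: plate controls were DMSO with enzyme for no effect and no enzyme wells for full effect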
hIAP act: increases human intestinal alkaline phosphatase activity; P09923; purified human IAP, CDP-Star luminescence, 30 min; hits give high values; 1 = vehicle-only enzyme, 0 = enzyme-free background; activation factor at 10 µM; 330,000 tested, 0.16% active; AID 2524;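 active means activation factor of the enzyme at least 2-fold when tested at 20 µM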
mIAP inh confirm: mouse IAP inhibition confirmation | purified mouse IAP, CDP-Star luminescence, 30 min | shares compounds with mIAP block | inhibition, % at 10 µM | 11,000 tested, 4.7% active;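 active means inhibition of at least 40% at 10 µM in either of the two replicates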;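 further: plate controls were DMSO wells with enzyme for no effect and buffer wells lacking enzyme for full effect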
An asterisk follows results filed as active; i = inactive; . = no result shown.

SMILES	mIAP act	bIAP inh	hIAP block	bIAP activator	mIAP block	hIAP act	mIAP inh confirm
C=CCn1cc(CN2CCC(C(=O)Nc3cccc(-c4cccc(F)c4)c3)CC2)c(C)n1	2.5*	.	21	.	-149	0.79	-194
CCCCCCCCn1ccc(=N)cc1	1	.	2	.	-5	0.97	.
O=C(NCc1ccccc1)C(c1ccccc1F)N(C(=O)c1csnn1)C1CCCC1 (stereo unspecified)	1	.	3	.	0	0.97	.
S=C(NCc1ccc(Cl)cc1)Nc1ccccc1Cl	1.5	6	11	0.9	-52	0.89	.
CC(=O)N1CCN(C(=O)COc2ccc(Br)cc2)CC1	0.97	2	-12	1	3	1.1	.
CC(NC(=O)Nc1ccc(Cl)c(Cl)c1)C(c1ccccc1)N1CCOCC1 (stereo unspecified)	4.3*	-15	-22	1.1	-330	1.2	-221
COCC(C)(C)COS(N)(=O)=O	1	.	0	.	-3	1	.
CCc1ccc(NC(=O)C2CCCN(S(=O)(=O)c3ccc4c(c3)CC(C)N4C(C)=O)C2)cc1 (stereo unspecified)	1.3	.	-14	.	-32	1.1	.
Cn1cnnc1SCC(=O)Nc1ncc([N+](=O)[O-])s1	0.59	.	-24	.	41*	1.2	51*
CCOC(=O)N1CCN(C(=O)c2ccc3oc(CCCc4ccccc4)nc3c2)CC1	1.2	.	-6	.	-18	1.1	.
O=C(Nc1cccc(Cl)c1)Nc1nc(-c2ccc(Cl)cc2)cs1	2.9*	38	12	0.6	-188	0.88	-110
C[C@H](CO)N1C[C@H](C)[C@@H](CN(C)C(=O)Nc2ccccc2)Oc2ccc(NC(=O)Nc3ccc4c(c3)OCO4)cc2C1=O	3*	.	-1	.	-202	1	-117
COCCN(C(=O)COC(=O)c1c(NC(C)=O)sc(C)c1C)c1c(N)n(Cc2ccccc2)c(=O)[nH]c1=O	0.98	.	4	.	2	0.96	.
Cc1ccc(SCc2nc3ccccc3n2CC(=O)Nc2ccc(Cl)cc2)cc1	2.7*	-15	-2	1.2	-175	1	-86
CCc1ccc(NC(=S)NC2CC3CCCC(C2)N3Cc2ccccc2)cc1 (stereo unspecified)	5*	-364	-45	4.6*	-396	1.4	-170
Cn1nc(C(=O)NC2CCCCC2)c2ccccc2c1=O	0.96	4	12	1	4	0.88	.
Cc1ccc(C)c(CN2CCC(CNC(=O)Nc3ccc(C)c(C)c3)CC2)c1	3.9*	.	-27	.	-291	1.3	-121
O=C(Nc1ncccn1)C1CCCCC1	1.2	4	-13	1	-18	1.1	.
O=C1/C(=C\c2ccco2)SC(=S)N1C1CCCCC1	0.6	.	15	.	40*	0.85	52*
CC1(C(=O)NNC(=O)c2ccc(=O)oc2)CC1Br (stereo unspecified)	0.23	.	-2	.	77*	1	71*
COc1cccc(N2CCN(S(=O)(=O)c3cc4c(cc3Cl)NC(=O)CO4)CC2)c1	0.9	.	0	.	10	1	.
CCOc1ccc(NC(=O)Nc2cc(OCC(F)(F)F)cc(OCC(F)(F)F)c2)cc1	3*	30	2	0.7	-204	0.98	-108
COc1cc(/C=C2\SC(=S)N(NC(=O)c3ccccc3O)C2=O)ccc1O	0.63	.	18	.	37	0.82	.
NS(=O)(=O)c1cc(C(=O)NC2CCSc3ccccc32)ccc1Cl (stereo unspecified)	0.28	.	9	.	72*	0.91	84*
C#CCOCCOCCOCCNc1nc(N2CCN(C(=O)CCCCCCCCCCNC(=O)[C@H](CO)n3cc(CCCSC)nn3)CC2)nc(N2CCN(C(=O)CCCCCCCCCCNC(=O)[C@H](CCCCN)n3cc(CCO)nn3)CC2)n1	1.4	.	4	.	-36	0.96	.
SMILES	mIAP act	bIAP inh	hIAP block	bIAP activator	mIAP block	hIAP act	mIAP inh confirm
Cc1ccc(N(Cc2ccccc2)C(=O)Cc2ccc(S(=O)(=O)N3CCOCC3)s2)cc1	1	.	6	.	-3	0.94	.
O=C1CSC(=S)N1/N=C/c1ccc(O)c(O)c1O	0.084	.	-5	.	92*	1.1	88*
CC(NC(=O)Nc1ccc(Cl)cc1)c1ccccc1 (stereo unspecified)	3.3*	.	12	.	-228	0.88	-111
COc1cccc(C(=O)N2CCN(Cc3ccc(OC)cc3OC)CC2)c1	0.99	.	14	.	1	0.86	.
C=C1c2cccc(O)c2C(=O)C2C(=O)[C@]3(O)C(=O)C(C(N)=O)C(=O)[C@@H](N(C)C)[C@@H]3[C@@H](O)[C@H]12 (stereo partly specified)	0.51	.	11	.	49*	0.89	48*
O=C(NCC1CCN(Cc2ccccc2F)CC1)Nc1cccc(Br)c1	3.3*	.	-39	.	-226	1.4	-105
c1nc(C2CCCCC2)cc2cc3c(cc12)OCO3	1.1	.	-10	.	-13	1.1	.
C#CCOCCOCCOCCNc1nc(N2CCN(C(=O)CCCCCCCCCCNC(=O)[C@H](CO)n3cc(CCCSC)nn3)CC2)nc(N2CCN(C(=O)CCCCCCCCCCNC(=O)[C@H](CCCN=C(N)N)n3cc(C[C@@H](C)CC)nn3)CC2)n1	2.6*	.	-37	.	-161	1.4	-498
NS(=O)(=O)c1ccc(N=Nc2c(=O)[nH]n3c(=O)c4c([nH]c23)CCCC4)cc1	0.52	.	-66	0.5	48*	1.7	63*
O=C(/C=C/c1ccco1)NC(=S)Nc1ccccc1O	0.55	-6	11	1.1	46*	0.89	54*
CCN(C(=O)COC(=O)c1ccc2c(=O)n3c(nc2c1)CCC3)C1CCS(=O)(=O)C1 (stereo unspecified)	0.91	-3	5	1	9	0.95	.
CCN(CC)CCCNC(=S)N1CCC(c2nc3ccccc3[nH]2)CC1	0.93	.	-27	.	7	1.3	.
O=C(NCc1ccco1)c1cc2c(s1)CSC2	0.55	-6	5	1.1	45*	0.95	45*
Cc1nn(Cc2c(Cl)cccc2Cl)c(C)c1NC(=O)c1cn(-c2ccccc2)nc1-c1ccccc1	2.5*	-27	-11	1.3	-146	1.1	-74
Cc1ccc(OCC(=O)Nc2cccc(O)c2)cc1C	0.94	-4	5	1	6	0.95	.
CC(C)(C)c1ccc(O)c(N=Cc2cc3c(cc2[N+](=O)[O-])OCO3)c1	0.58	.	7	.	42*	0.93	49*
O=C(CN1CCN(S(=O)(=O)c2ccccc2F)CC1)N1CCc2ccccc2C1	1.1	.	-12	.	-10	1.1	.
Cc1cc2nc(C)n(CCCNC(=O)Nc3cccc4ccccc34)c2cc1C	2.6*	-167	-14	2.7*	-156	1.1	-118
Cc1ccc(Nc2nc(-c3ccc(O)c(O)c3)cs2)nc1	0.54	20	-8	0.8	46*	1.1	52*
CSc1nn2c(C(F)(F)F)cc(C(F)(F)F)nc2c1C(=O)O	1	.	-3	.	-3	1	.
Oc1ccc(Cl)cc1-c1cc(-c2ccco2)[nH]n1	0.2	-11	1	1.1	80*	0.99	80*
COc1ccc(C2CC(c3ccccc3F)=NN2c2ccc(S(N)(=O)=O)cc2)cc1 (stereo unspecified)	2.1*	.	.	.	-114	.	-113
Brc1ccc(C2Nc3cccc4cccc(c34)N2)o1	0.56	20	13	0.8	44*	0.87	53*
